ChEMBL document CHEMBL1800022, “Structure-activity relationships of a series of analogues of the RFamide-related peptide 26RFa” (J Med Chem, 2011)
The source made the active and inactive calls. The calls are words filed in the database; no cut-off is given here. Residues, ends and D or L forms follow the SMILES beside them. *: point of attachment. NHBn = c1ccc(CN*)cc1

Experiments:
[1] = target: T1, Pyroglutamylated RF-amide peptide receptor (Homo sapiens) (UniProt Q96P65); experiment: Agonist activity at DYKDDDDK-flagged human GPR103 receptor expressed in CHO-K1 cells co-expressing G-protein alpha16 assessed as stimulation of calcium mobilization at 10' -12 to 10^-5 M after 2 mins by fluorometric analysis; format: functional, cell-based
T1 sequence (whole entry): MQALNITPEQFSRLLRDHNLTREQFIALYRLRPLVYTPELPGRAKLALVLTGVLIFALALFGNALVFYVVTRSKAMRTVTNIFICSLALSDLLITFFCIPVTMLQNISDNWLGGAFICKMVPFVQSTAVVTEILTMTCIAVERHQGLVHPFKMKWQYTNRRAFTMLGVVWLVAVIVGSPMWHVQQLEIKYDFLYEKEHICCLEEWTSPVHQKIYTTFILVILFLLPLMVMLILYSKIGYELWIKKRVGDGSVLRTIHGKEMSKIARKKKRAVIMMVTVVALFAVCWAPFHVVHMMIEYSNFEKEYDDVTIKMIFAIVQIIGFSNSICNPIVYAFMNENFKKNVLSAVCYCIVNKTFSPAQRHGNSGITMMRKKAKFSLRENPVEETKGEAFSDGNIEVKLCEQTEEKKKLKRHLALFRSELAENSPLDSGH
Procedure, shortened: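 CHO-K1 cells stably expressing Gα16 and C-terminally flag-tagged human GPR103 (Geneticin-selected), plated at 40 000 cells/well 24 h before assay. Loaded with 2 μM Fluo-4AM for 1 h, washed, then 30 min in HBSS with 2.5 mM probenecid and 5 mM HEPES. Peptides added at 10^-12 to 10^-5 M final and fluorescence read for 2 min. Triplicates; EC50 from sigmoidal variable-slope fit, at least three experiments.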

[2] = target: T1, Pyroglutamylated RF-amide peptide receptor (Homo sapiens); experiment: Antagonist activity at DYKDDDDK-flagged human GPR103 receptor expressed in CHO-K1 cells co-expressing G-protein alpha16 assessed as inhibition of 26RFa-induced calcium mobilization after 2 mins by fluorometric analysis; format: functional, cell-based
Procedure, shortened: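 Same Gα16/flag-hGPR103 CHO-K1 cells, Fluo-4AM loading and HBSS/probenecid/HEPES buffer. Triplicates; IC50 reported as mean ± SEM of at least three experiments.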

Activity [1] | inhibition [2] | SMILES
inactive | inactive | CC(C)C[C@H](NC(=O)[C@H](CCC(=O)O)NC(=O)[C@H](CCC(=O)O)NC(=O)[C@H](C)NC(=O)[C@@H](N)CC(C)C)C(=O)N[C@@H](CC(N)=O)C(=O)NCC(=O)N[C@@H](Cc1ccc(O)cc1)C(=O)N[C@@H](CO)C(N)=O (H-LAEELNGYS-NH2)
inactive | inactive | CC(C)C[C@H](NC(=O)[C@@H]1CCCN1)C(=O)NCC(=O)N[C@@H](CC(N)=O)C(=O)N[C@@H](CC(C)C)C(=O)N[C@@H](C)C(=O)N[C@@H](CCC(=O)O)C(=O)N[C@@H](CCC(=O)O)C(=O)N[C@@H](CC(C)C)C(=O)N[C@@H](CC(N)=O)C(=O)NCC(=O)N[C@@H](Cc1ccc(O)cc1)C(=O)N[C@@H](CO)C(=O)N[C@@H](CCCNC(=N)N)C(N)=O (H-PLGNLAEELNGYSR-NH2)
inactive | inactive | CC(C)C[C@H](NC(=O)[C@H](CC(N)=O)NC(=O)CNC(=O)[C@H](CC(C)C)NC(=O)[C@@H]1CCCN1C(=O)CNC(=O)[C@H](CO)NC(=O)[C@@H](N)[C@@H](C)O)C(=O)N[C@@H](C)C(=O)N[C@@H](CCC(=O)O)C(=O)N[C@@H](CCC(=O)O)C(=O)N[C@@H](CC(C)C)C(=O)N[C@@H](CC(N)=O)C(=O)NCC(=O)N[C@@H](Cc1ccc(O)cc1)C(=O)N[C@@H](CO)C(N)=O (H-TSGPLGNLAEELNGYS-NH2)
inactive | inactive | N=C(N)NCCC[C@@H](NC(=O)[C@H](Cc1ccccc1)NC(=O)[C@H](CO)NC(=O)[C@H](Cc1ccccc1)NC(=O)CNC(=O)CN)C(=O)N[C@@H](Cc1ccccc1)C(N)=O
inactive | inactive | C[C@H](NC(=O)[C@H](CCCNC(=N)N)NC(=O)[C@H](Cc1ccccc1)NC(=O)[C@H](CO)NC(=O)[C@H](Cc1ccccc1)NC(=O)CNC(=O)CN)C(N)=O (H-GGFSFRA-NH2)
inactive | inactive | C[C@H](NC(=O)[C@H](CO)NC(=O)[C@H](Cc1ccccc1)NC(=O)CNC(=O)CN)C(=O)N[C@@H](CCCNC(=N)N)C(=O)N[C@@H](Cc1ccccc1)C(N)=O (H-GGFSARF-NH2)
inactive | inactive | N=C(N)NCCC[C@H](NC(=O)[C@@H](Cc1ccccc1)NC(=O)[C@H](CO)NC(=O)[C@H](Cc1ccccc1)NC(=O)CNC(=O)CN)C(=O)N[C@@H](Cc1ccccc1)C(N)=O
inactive | inactive | N=C(N)NCCC[C@H](NC(=O)[C@H](Cc1ccccc1)NC(=O)[C@H](CO)NC(=O)[C@H](Cc1ccccc1)NC(=O)CNC(=O)CN)C(=O)N[C@H](Cc1ccccc1)C(N)=O
inactive | inactive | N=C(N)NCCC[C@H](NC(=O)[C@H](Cc1ccccc1)NC(=O)[C@H](CO)NC(=O)[C@H](Cc1ccccc1)NC(=O)CNC(=O)CN)C(=O)NCc1ccccc1 (H-GGFSFR-NHBn)
